Dynein cargo inh: blocks dynein driven cargo transport along microtubules | 3617.4 mouse cells, GR-EGFP nuclear translocation imaging; test concentration mostly 20 µM; stimulated with dexamethasone, 1 µM; stronger effect = lower value | z-score, hits read low | actives 0.47% (n = 220,000) | AID 1381;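 active = plate z-score of nuclear minus cytoplasmic receptor signal below a set negative limit, without overly bright fluorescence or cell loss, cut at about -3.5 in these data, passing the limit was not always enough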;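 note: z-score of nuclear minus cytoplasmic ring GR-EGFP intensity difference per well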
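Also added: dexamethasone, 1.0 µM final. Medium: tet-free, stripped-serum medium. Detection: fixed, Hoechst-stained cells imaged at 10x for EGFP. Read-out: nuclear-to-cytoplasmic GR-EGFP distribution per well. Times: induction 48 h, compound 1 h, agonist 30 min.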
Autophagy mod: modulators of autophagy; MEF GFP-LC3 puncta imaging; test concentration mostly 10 µM; calls only at 10 µM (by protocol); actives 0.98% (n = 190,000);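 active = percentage of spot-positive cells more than 3 SD above its plate mean, without a fluorescence outlier flag or 80% toxicity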
L929 necroptosis: blocks zVAD induced death of L929 cells. viability rescue, % at 10 µM. L929 zVAD necroptosis rescue, ATP luminescence, 24 h; with zVAD 60 µM. actives 0.38% (n = 220,000). AID 1377;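 active = activation, scaled between plate controls, above about 75%, limit read from the data; inactive = activation under that limit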
Hck Nef HTS: blocks Nef-activated human Hck kinase | inhibition, % at 20 µM | Recombinant Hck-YEEI plus Nef, Z-Lyte FRET kinase assay | actives 0.68% (n = 220,000) | P08631;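 active = Hck-Nef kinase inhibition above about 50%, limit read from the data; inactive = inhibition below that limit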
Target sequence (P08631 whole entry, looked up): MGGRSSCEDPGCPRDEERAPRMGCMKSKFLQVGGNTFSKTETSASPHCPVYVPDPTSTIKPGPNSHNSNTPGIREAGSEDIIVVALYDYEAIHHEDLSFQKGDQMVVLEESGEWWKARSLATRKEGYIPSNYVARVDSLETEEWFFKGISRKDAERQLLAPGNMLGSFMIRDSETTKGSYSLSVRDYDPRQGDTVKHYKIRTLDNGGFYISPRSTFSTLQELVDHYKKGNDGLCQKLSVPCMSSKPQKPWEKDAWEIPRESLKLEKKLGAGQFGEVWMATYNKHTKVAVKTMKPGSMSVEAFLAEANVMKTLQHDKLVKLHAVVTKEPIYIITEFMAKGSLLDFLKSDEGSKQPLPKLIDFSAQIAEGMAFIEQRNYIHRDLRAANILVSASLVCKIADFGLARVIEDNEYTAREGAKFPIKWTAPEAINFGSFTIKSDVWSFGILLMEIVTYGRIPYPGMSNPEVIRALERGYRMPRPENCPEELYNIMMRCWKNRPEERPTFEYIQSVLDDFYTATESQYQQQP
Mdm2 ligase inh: Mdm2 E3 ligase (human) inhibition | Q00987 | signal enhancement, % at 5 µM | actives 0.11% (n = 210,000) | cell-based MDM2 ubiquitination luciferase reporter, 2 h; 0 = plate control, 100 = twice control, blank-subtracted;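 active = signal enhancement of 30% or more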;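 note: luminescence tracks abundance of the self-degrading MDM2-luciferase fusion protein; higher signal means inhibition of MDM2 E3 ligase activity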
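System: stable MDM2–luciferase fusion reporter cells / Input: 2000 cells seeded into each well / Schedule: 4 h settle plus 2 h compound, 37 °C / Compound: single-point 5 µM / Buffer or medium: cells held in DMEM / Benchmarks: control and blank well means / Evaluation: percent signal gain over controls, blank-subtracted / Measured by: luciferase luminescence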
TNF death inh: TNF-alpha cell death inhibition in Jurkat FADD-/- cells; Jurkat FADD-/- TNF necroptosis rescue, ATP luminescence, 24 h; 0 = TNF only, 100 = no-TNF cells; activation (protection from cell death), % at 10 µM; actives 0.068% (n = 220,000); AID 463075;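 active = activation, meaning protection from cell death, of at least 50% relative to plate controls; inactive = activation below 50%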;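 note: necroptosis triggered by 40 ng/mL TNF-alpha added together with compound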
Of the large screens only hits and unclear results are named; the others gave an inactive call; ! = not active in a repeat. In the library only some 2.4% were active in any assay of this set; here they are far more common.

COc1ccc2ncn(-c3ccccc3)c2c1	L929 necroptosis 88
O=S(=O)([N-]c1nc2ccccc2nc1-[n+]1ccccc1)c1ccccc1	none
COC(Cn1cc(C)c(=O)[nH]c1=O)OC	Mdm2 ligase inh 42.1
COc1cc(-c2cc(C(=O)Nc3c(Cl)cc(Cl)cc3Cl)c3ccccc3n2)cc(OC)c1OC	none
NC(=O)CSc1nnc(SCc2ccc(F)cc2)s1	none
COc1ccc(C[C@H]2CN3C(=NC[C@@H]3Cc3ccccc3)N2CCNC(=O)c2ccc(C)c(Br)c2)cc1	Autophagy mod active (no result: Mdm2 ligase inh)
CCOc1ccc(Cn2c3ccc(OC)cc3c3nc4ccccc4nc32)cc1	Autophagy mod active
O=C(Nc1ccccc1Cl)c1ccccc1Cc1ccccc1	none
COc1cc(SC)ccc1C(=O)Nc1ccc(Br)cn1	none (no result: Autophagy mod)
N=c1c2c(n(Cc3ccc([N+](=O)[O-])cc3)c3c1CCC3)CCCC2	Autophagy mod active
CCN(CC)C(=O)Cn1c(=O)c2ccccc2n2c(=S)sc(-c3cccc(C)c3)c12	Autophagy mod active
CC(=O)c1ccc(C(C)(C)c2ccc(C(C)=O)s2)s1	none
COc1cccc(C(=O)Nc2nc3c(s2)CN(C)CC3)c1	none
Cc1ccc(N=Nc2c(C)[nH]n(C(N)=S)c2=O)cc1	none
OC1(c2cccc(C(F)(F)F)c2)CCN(c2ncnc3c2[nH]c2ccccc23)CC1	Autophagy mod active
COc1ccc(CCNC(=O)CN2CCN(c3cccc(C(F)(F)F)c3)CC2)cc1	none
CN(C)c1ncc(/C=C2/C(=O)NC(=S)N(C3CCCCC3)C2=O)cn1	Hck Nef HTS 68.3
Cc1nc2n[nH]c(N)c2c2c1CCCC2	none (no result: Autophagy mod)
COc1cc(SC)ccc1C(=O)Nc1ncc(Cl)cc1Cl	Autophagy mod active
CC(C)=C1SC(N2CCN(c3cccc(C(F)(F)F)c3)CC2)=NC1=O	Mdm2 ligase inh 30.3
CCN(CC)c1ccc2c(c1)OC(N)=C(C#N)C2c1cccnc1 (configuration not stated)	Autophagy mod active
O=C(CN1CCCc2ccccc21)N/N=C/c1ccc(O)cc1O	none
CN1C(C(=O)NCc2cccc(Br)c2)CC2Cn3c(nc4cc5ccccc5cc43)C21 (configuration not stated)	Mdm2 ligase inh 31.4 (no result: Autophagy mod)
COc1ccccc1CC1S/C(=N/N=C/c2ccco2)NC1=O (configuration not stated)	none
COc1cc([C@@H]2[C@H]3CN(C)CC=C3C(C#N)=C(N)C2(C#N)C#N)cc2c1OCO2	Autophagy mod active
COc1ccccc1NC(=O)c1cc2ccc(O)cc2o/c1=N\O	none
O=C(NCCCN1CCOCC1)C(=O)N/N=C/c1ccccc1O	none (no result: Autophagy mod)
CC(=O)C1C(c2ccncc2)NC(=O)NC1(O)C(F)(F)F (configuration not stated)	none
COc1ccc(NC(=O)Cc2ccc(Cl)c(Cl)c2)cn1	none
COc1ccc(C(=O)/C=C/c2ccccc2)c(OC)c1	none
CCOc1ccc(NC(=O)CN(C)S(=O)(=O)c2cnc[nH]2)cc1	Mdm2 ligase inh 32
CCCCNC(=S)Nc1ccccc1F	none
CCn1c2ccc(OC)cc2c2nc3ccccc3nc21	none (no result: Mdm2 ligase inh)
c1ccc(-n2cnc3ccccc32)cc1	none
O=[N+]([O-])c1ccc(/C=C/C2=NN(c3ccccc3)C(c3ccco3)C2)cc1 (configuration not stated)	Autophagy mod inconclusive
CNC(=S)N/N=C1\C(=O)c2cccc3cccc1c23	Autophagy mod active
O=C1C=Cc2ccccc2/C1=C/c1[nH]c(=O)[nH]c1O	none (no result: Autophagy mod)
O=C(CNC(=O)c1ccccc1)NCc1ccc(Cl)cc1	none
CCc1cc(=O)n2c([nH]c3ccccc32)c1C#N	none
COc1ccc(-n2nnnc2S(=O)(=O)CC(=O)N2CCCCC2)cc1	Dynein cargo inh -3.89, L929 necroptosis 79.3
CCOCCCNC(=O)C(NC(=O)c1ccc2c(c1)OCO2)c1ccccc1 (configuration not stated)	Autophagy mod active
COCCNS(=O)(=O)c1ccc(SC)cc1	TNF death inh 50
CCC(C)(C)n1nnnc1C(c1cc2cc(C)cc(C)c2[nH]c1=O)N1CCN(Cc2ccc3c(c2)OCO3)CC1 (configuration not stated)	Autophagy mod active
CC(=O)Nc1nc(-c2ccc(Cl)cc2)ns1	Autophagy mod active
CCn1c(=O)n(CC(=O)Nc2cc(OC)c(OC)c(OC)c2)c(=O)c2ccccc21	Mdm2 ligase inh 36.7
COC(=O)CSc1nnc([C@H](Cc2ccccc2)NC(=O)OC(C)(C)C)o1	none
CC(=O)Cc1nsc(NC(=O)c2ccc(-c3cccc(C(F)(F)F)c3)o2)n1	Autophagy mod active
CC(C(=O)NC1CCCC1)N(Cc1ccc2c(c1)OCO2)C(=O)c1snc(C(N)=O)c1N (configuration not stated)	Autophagy mod active
O=C1NCCCc2c1oc1ccc(O)cc21	none
CCOC(=O)c1c(NC(=O)CN2C(=O)NC(C)(c3ccccc3)C2=O)sc(C)c1C (configuration not stated)	Autophagy mod active
Cc1ccc(C)c(N2CCN(CCCNC(=O)Cn3cccc3C(=O)c3ccccc3)CC2)c1	Autophagy mod active
CCN1CCN(c2ncnc3c2c(-c2ccccc2)cn3-c2ccc(F)cc2)CC1	Autophagy mod active
COCCCNC1=C(Cl)C(=O)c2ccccc2C1=O	none (no result: Autophagy mod)
COc1ccc2nc3ccccc3nc2c1NC(=O)c1ccc(Cl)cc1Cl	Autophagy mod active
O=S(=O)(Nc1cc2nc3ccccc3nc2n1Cc1ccccc1)c1ccc(Cl)cc1	Autophagy mod active
C=CCNCCCCOc1ccc(OCc2ccccc2)cc1	Autophagy mod active
CCOC(=O)c1cnc2ccc(C(=O)OC)cc2c1Nc1ccc2c(c1)OCCO2	Autophagy mod active
C[C@H]1CC[C@H]2C(=O)N3[C@H](c4ccccc4Br)[C@@H](C)CC[C@H]3C(=O)N2[C@@H]1c1ccccc1Br	Autophagy mod active (no result: Mdm2 ligase inh)
COc1ccc2nc(Nc3nc(CSc4nnnn4-c4ccccc4)cc(=O)[nH]3)nc(C)c2c1	Autophagy mod active
COc1ccccc1NC(=O)C(C)NS(=O)(=O)c1ccccc1 (configuration not stated)	none

Bioassay records as filed in PubChem.
